Assay results from different studies.
Each line is one published result; the experiments were not run side by side.
Target: LIM domain kinase 1 (LIMK1, Homo sapiens, UniProt P53667)

| SMILES | test | conditions | measurement | value |
| --- | --- | --- | --- | --- |
| CCN(CC)CCNC(=O)c1c(C)[nH]c(/C=C2\C(=O)Nc3ccc(F)cc32)c1C | enzyme activity, inhibitor | 0.3 µM | inhibition | -9% |
| Cn1nc(C(F)(F)F)cc1-c1cnc(N2CCc3cc(S(=O)(=O)Nc4c(F)cc(Cl)cc4F)cc(N4CCCC4=O)c32)nc1 | cell-free assay, competition with immobilised ligand | 1 µM | remaining binding | 100% |
| C[C@@H]1CCN(C(=O)CC#N)C[C@@H]1N(C)c1ncnc2[nH]ccc12 | cell-free assay, inhibitor | 0.5 µM | remaining signal | 82% |
| CC(C)(O)[C@H]1CC[C@H](Nc2ccc3ncc(-c4cccc(C(F)(F)F)c4)n3n2)CC1 | enzyme activity, inhibitor | 1 µM | remaining activity | 76.3% |
| N#CCCc1ccc2c(c1)-c1[nH]c3ccc([N+](=O)[O-])cc3c1CC(=O)N2 | cell-free assay | 0.5 µM | remaining signal | 99.9% |
| CCCOc1ccc([C@@H]2[C@@H](C(=O)O)[C@H](c3ccc4c(c3)OCO4)CN2CC(=O)Nc2c(CC)cccc2CC)cc1 | cell-free assay, competition with immobilised ligand | 1 µM | remaining binding | 90% |
| CCN(CC)c1ccc(C2=NNC(=O)CC2C)cc1[N+](=O)[O-] (centres unmarked) | enzyme activity, inhibitor | 10 µM | remaining activity | 93% |
| CCCOc1ccc(OC)c(F)c1C(=O)c1ccc(C(=O)N[C@@H]2CNC[C@H]2NC(=O)c2ccc3[nH]ncc3c2)cc1 | enzyme activity, inhibitor | 10 µM | remaining activity | 73% |
| CNC(=O)c1cc(Oc2ccc(NC(=O)Nc3ccc(Cl)c(C(F)(F)F)c3)cc2)ccn1 | enzyme activity, inhibitor | 10 µM | inhibition | 89% |
| CC(=O)c1c(NS(C)(=O)=O)c2cc(-c3ccc(Cl)cc3)c(-c3ccc(Cl)cc3Cl)nc2n(C)c1=O | cell-free assay, competition with immobilised ligand | 1 µM | remaining binding | 88% |
| Cc1cc(NC(=O)c2cccc3cc(-c4cccc5[nH]nc(N)c45)ccc23)ccc1F | enzyme activity, inhibitor | 0.1 µM | activity vs control | 90% |
| COc1cc(Nc2c(C#N)cnc3cc(OCCCN4CCN(C)CC4)c(OC)cc23)c(Cl)cc1Cl | cell-free assay | 0.5 µM | remaining signal | 96.4% |
| CN(C)CC#Cc1ccc(OCCCc2sc(N3CCc4cccc(C(=O)Nc5nc6ccccc6s5)c4C3)nc2C(=O)O)c(F)c1 | cell-free assay, competition with immobilised ligand | 1 µM | remaining binding | 97% |
| Cc1cnc(NC2CCOCC2)nc1-n1cnc(C(=O)NC(CN)c2cc(F)cc(Cl)c2)c1 (centres unmarked) | enzyme activity, inhibitor, radiometric | 1 µM | remaining activity | 64% |
| Cn1cnc(Br)c1C1=CN(c2ncnc3[nH]cnc23)CCS1 | enzyme activity, inhibitor, radiometric | 2 µM | inhibition | 82.8% |
| O=C(Nc1cnn(-c2csc(C(=O)NC3COC3)c2)c1)Nc1c(F)cccc1Cl | enzyme activity, inhibitor | 5 µM | remaining activity | 104% |
| CNC(=O)c1ccc(Nc2ncc(C(F)(F)F)c(NCc3nccnc3N(C)S(C)(=O)=O)n2)cc1 | cell-free assay, competition with immobilised ligand | 0.1 µM | remaining binding | 100% |
| COc1cc(Cl)c(C(=O)N[C@@H](CN[C@H]2CC[C@@H](N)CC2)Cc2ccc(C#N)cc2)cc1-c1ccc(CN[C@H](C)c2ccc(C)cc2)o1 | enzyme activity, inhibitor | 1 µM | remaining activity | 100% |
| CC(C)(C)c1nc(-c2cccc(NS(=O)(=O)c3c(F)cccc3F)c2F)c(-c2ccnc(N)n2)s1 | enzyme activity, inhibitor, radiometric | 1 µM | remaining activity | 98% |
| Cc1nc(Cc2cccc(C(F)(F)F)c2)sc1-c1ccc(C(N)=O)nc1 | cell-free assay, competition with immobilised ligand | 1 µM | remaining binding | 100% |
